Experimental data pooled from the literature.
Lines come from different studies, so protocols differ. Values after ≈ are worked out from the molar mass of the structure shown.

`CC[C@H](C)C[C@H](C)CCCCCCCCC(=O)N[C@H]1C[C@@H](O)[C@@H](NCCN)NC(=O)[C@@H]2[C@@H](O)CCN2C(=O)[C@H]([C@H](O)CCN)NC(=O)[C@H]([C@H](O)[C@@H](O)c2ccc(O)cc2)NC(=O)[C@@H]2C[C@@H](O)CN2C(=O)[C@H]([C@@H](C)O)NC1=O` gave an MIC of 0.25 µg/mL (≈ 0.229 µM) (Nakaseomyces glabratus; microbial growth, broth dilution; ATCC15126; 48 h).
With `O=C/C=C/c1ccccc1` the inhibition zone was 8 mm (Bacillus subtilis; microbial growth, well diffusion; MTCC121; 1000 µg/mL, 18 h).
With `C#Cc1cccc(O)c1C=NNC(=O)c1ccc(COC)cc1` the MIC80 was 0.06 µg/mL (≈ 0.195 µM) (Cryptococcus neoformans; microbial growth, broth dilution; pH 7.4).
`CC(=O)O[C@H]1C(=O)[C@@]2(C)[C@H]([C@H](OC(=O)c3ccccc3)[C@]3(O)C[C@H](OC(=O)[C@H](O)[C@@H](NC(=O)c4ccccc4)c4ccccc4)C(C)=C1C3(C)C)[C@]1(OC(C)=O)CO[C@@H]1C[C@@H]2O` gave an inhibition of > 90% (HaCaT; cell growth or viability, CCK-8; 12.5 µM, 72 h).
`O=C1CCP(c2ccccc2)CC1` has an IC50 of 73.3 µM (HaCaT; cell growth or viability, MTT; 72 h).
`COc1cnc(OC)n2nc(NS(=O)(=O)c3c(OCC(F)F)cccc3C(F)(F)F)nc12` gave an inhibition of 0.69% (HaCaT; cell growth or viability, CCK-8; 50 µM, 72 h).
The IC50 of `O=C1CCP(=S)(c2ccccc2)CC1` is reported as 14.2 µM (HaCaT; cell growth or viability, MTT; 72 h).
`C#Cc1ccc(C=NNC(=O)c2ccc(COCCC)cc2)c(O)c1` gave an MIC80 of 0.015 µg/mL (≈ 0.0446 µM) (Cryptococcus neoformans; microbial growth, broth dilution; pH 7.4).
`S=P1(c2ccccc2)CCCCC1` has an IC50 of > 100 µM (HaCaT; cell growth or viability, MTT; 72 h).
For `C#Cc1ccc(C(=O)NN=Cc2c(O)cccc2C#C)cc1`, the MIC80 was 0.015 µg/mL (≈ 0.052 µM) (Cryptococcus neoformans; microbial growth, broth dilution; pH 7.4).
The IC50 of `CC[C@H](C)[C@@H]([C@@H](CC(=O)N1CCC[C@H]1[C@H](OC)[C@@H](C)C(=O)N[C@H](C)[C@@H](O)c1ccccc1)OC)N(C)C(=O)[C@@H](NC(=O)[C@@H](NC)C(C)C)C(C)C` is reported as 0.00185 µM (Daudi; cell growth or viability, CCK-8).
For `C#Cc1ccc(C=NNC(=O)c2cc(Br)cc(Br)c2O)c(O)c1`, the MIC80 was 0.03 µg/mL (≈ 0.0685 µM) (Cryptococcus neoformans; microbial growth, broth dilution; pH 7.4).
`N.N.[Cl][Pt][Cl]` has an IC50 of 0.86 µM (Daudi; cell growth or viability, ATP luminescence; 72 h).
